In ChEMBL document CHEMBL1128440 (J Med Chem, 1995):
Where “and” joins values, the source holds several entries; their conditions need not be identical. Equal values may be shown once.

Assays:
[1] = Partition coefficient (logP); assay type: physicochemical; details: octanol/water
Method in brief: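 log P(o/w) (octanol/water) estimated by a reversed-phase HPLC method.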

[2] = biological target: T1, Progesterone receptor (Homo sapiens) (UniProt P06401); assay: Nonspecific binding affinity against progesterone receptor was estimated relative to compound R5020
T1 sequence (whole entry): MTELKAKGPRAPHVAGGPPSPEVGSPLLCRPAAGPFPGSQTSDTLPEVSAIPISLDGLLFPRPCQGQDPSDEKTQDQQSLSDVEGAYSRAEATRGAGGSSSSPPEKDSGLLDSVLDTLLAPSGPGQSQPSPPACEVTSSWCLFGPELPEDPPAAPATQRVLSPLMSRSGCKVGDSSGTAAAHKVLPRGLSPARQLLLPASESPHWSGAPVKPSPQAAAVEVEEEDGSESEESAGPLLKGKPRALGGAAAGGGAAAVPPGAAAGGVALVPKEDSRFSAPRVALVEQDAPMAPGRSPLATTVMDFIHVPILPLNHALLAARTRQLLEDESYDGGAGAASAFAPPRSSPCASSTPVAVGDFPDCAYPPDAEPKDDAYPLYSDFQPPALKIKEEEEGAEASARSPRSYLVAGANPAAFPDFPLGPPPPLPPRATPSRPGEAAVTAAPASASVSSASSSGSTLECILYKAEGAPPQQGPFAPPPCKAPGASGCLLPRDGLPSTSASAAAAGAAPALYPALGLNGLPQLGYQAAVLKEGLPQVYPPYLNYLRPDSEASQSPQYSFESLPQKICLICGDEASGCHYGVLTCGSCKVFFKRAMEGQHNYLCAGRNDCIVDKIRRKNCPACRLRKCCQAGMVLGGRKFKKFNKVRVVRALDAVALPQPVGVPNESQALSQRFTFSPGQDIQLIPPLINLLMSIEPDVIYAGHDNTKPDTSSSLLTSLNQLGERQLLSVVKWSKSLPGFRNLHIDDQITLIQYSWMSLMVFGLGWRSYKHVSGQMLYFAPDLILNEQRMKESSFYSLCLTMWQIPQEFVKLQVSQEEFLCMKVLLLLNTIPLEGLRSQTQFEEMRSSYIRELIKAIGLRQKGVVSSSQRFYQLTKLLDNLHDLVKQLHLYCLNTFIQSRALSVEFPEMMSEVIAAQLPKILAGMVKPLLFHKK

[3] = biological target: T1, Progesterone receptor (Homo sapiens); assay: Binding selectivity index as the ratio of RBA value to that of NSB value.
Method in brief: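 BSI calculated as the ratio of RBA to NSB.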

Row | Structure (SMILES) | logP [1] | logP ([1]; read-out: logP) | NSB [2] | BSI [3]
1 | CC(=O)[C@@]12OC(c3ccco3)O[C@@H]1CC1C3CCC4=CC(=O)CC[C@]4(C)C3CC[C@@]12C (stereo not given in full) | 4.76 | 4.56 | 1.69 and 2.08 | –
2 | CC1(c2ccco2)O[C@@H]2CC3C4CCC5=CC(=O)CC[C@@H]5C4CC[C@]3(C)[C@]2(C(=O)CO)O1 (stereo not given in full) | 3.9 | 4.23 | 1.2 and 0.86 | –
3 | CC(=O)[C@@]12OC(C)(c3ccco3)O[C@@H]1CC1C3CCC4=CC(=O)CC[C@]4(C)C3CC[C@@]12C (stereo not given in full) | 5.03 | 4.76 | 2.08 and 2.74 | 2 and < 1
